Assay results from publication PMC3856692 (Biochemistry, 2013).
“Also recorded” adds a separate entry of the source. Primed or numbered codes have the meaning given here. No end group written: not given here. 5FAM′ = 5-carboxyfluorescein

Legend:
CHIP [1] = target: T1, CHIP (Homo sapiens, UniProt Q9UNE7); test: Fluorescence polarization; type: binding; conditions: FP, 20 nM tracer, Figure 2
T1 sequence (Q9UNE7 1-303): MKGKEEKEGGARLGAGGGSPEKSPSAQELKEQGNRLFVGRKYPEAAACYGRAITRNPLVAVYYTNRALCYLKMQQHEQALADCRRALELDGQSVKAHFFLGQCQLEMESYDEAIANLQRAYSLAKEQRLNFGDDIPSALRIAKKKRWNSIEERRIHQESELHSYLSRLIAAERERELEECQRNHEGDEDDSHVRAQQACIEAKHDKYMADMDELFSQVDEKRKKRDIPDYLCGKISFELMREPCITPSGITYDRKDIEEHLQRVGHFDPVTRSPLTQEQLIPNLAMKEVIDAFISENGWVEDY

CHIP [2] = target: T1, CHIP; test: Biolayer interferometry; type: binding; conditions: for Binding to CHIP (in words): BLI, Figure 1d / Figure 5
[3] = 15N relaxation measurements, oligomeric state; type: physicochemical; conditions: 15N relaxation experiments
CHIP [4] = test: 1D 15N NMR relaxation of Hsc70 with or without CHIP; parameters: species or system Human; conditions: 15N relaxation
In short: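 15N-labelled full-length Hsc70 with uncleaved N-terminal His tag, 67 µM in 50 mM K2PO4, 200 µM NRLLLTG, 1 mM ADP, 5 mM MgCl2, 10 mM KCl, 0.02% NaN3, pH 7.2, 25 °C, with or without CHIP, at 800 MHz. 1D 15N R1 (10 h) and R2 (4.5 h) experiments were run, plus CSA/dipolar cross-correlated relaxation (T 10.2 ms). The 9.6–8.6 and 8.6–7.8 ppm regions were integrated and fitted single-exponentially, with jackknife errors.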

CHIP [5] = test: 1H-15N TROSY NMR of 15N-labeled Hsc70 with CHIP; type: binding, Human; conditions: for Change of C-terminal resonances on CHIP binding (in words): residues 639-646 (GPTIEEVD)
In short: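 800 MHz TROSY of 15N full-length Hsc70 (uncleaved His tag) in 50 mM K2PO4, 110 µM NRLLLTG, 1 mM ADP, 5 mM MgCl2, 10 mM KCl, 0.02% NaN3, pH 7.2. Spectra: Hsc70 alone at 100 µM (12 h); Hsc70:CHIP 57:21 µM and 40:30 µM (52 h each); 67 µM 1:1 with CHIP; 60 µM 1:1:1 with UbcH5. Tail assigned from 250 µM triple-labelled Hsc70(391–646) 3D spectra at 30 °C.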

[6] = target: T2, CHIP (C-terminus of Hsc70 Interacting Protein), full-length human (human, UniProt Q9UNE7 1-303); test: fluorescence polarisation
T2 sequence (looked up): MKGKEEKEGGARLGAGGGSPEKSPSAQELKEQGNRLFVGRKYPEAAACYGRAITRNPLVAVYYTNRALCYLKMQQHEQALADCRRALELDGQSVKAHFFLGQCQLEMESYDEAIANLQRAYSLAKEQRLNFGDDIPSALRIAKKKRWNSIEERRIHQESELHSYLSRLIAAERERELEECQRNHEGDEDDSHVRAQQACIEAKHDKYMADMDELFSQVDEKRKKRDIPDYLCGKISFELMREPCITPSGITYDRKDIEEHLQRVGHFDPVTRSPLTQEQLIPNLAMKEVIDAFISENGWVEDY

5FAM-DVEEM
Binding / affinity of fluorescent probes for CHIP (in words) (CHIP [1]): no affinity for CHIP
Binding / affinity of fluorescent probes for CHIP (in words) (CHIP [1]; listed as DVEEM): had no affinity for CHIP

5FAM-MEEVD
Binding / affinity of fluorescent probes for CHIP (in words) (CHIP [1]): nearly identical affinity to the longer peptide
Binding / affinity of fluorescent probes for CHIP (in words) (CHIP [1]; listed as MEEVD): binds with affinity equal to that of the longer probe

Hsc70ΔEEVD: Hsc70 mutant lacking the EEVD sequence
Binding to CHIP (in words) (CHIP [2]): Neither the Hsc70ΔSBD, nor the Hsc70ΔEEVD mutant displayed any ability to bind CHIP; also recorded: cannot bind CHIP

NBD: nucleotide-binding domain, Hsc70 residues 1–383
Binding to CHIP (in words) (CHIP [2]; listed as Hsc70ΔSBD): Neither the Hsc70ΔSBD, nor the Hsc70ΔEEVD mutant displayed any ability to bind CHIP; also recorded: cannot bind CHIP

SBD: substrate-binding domain, Hsc70 residues 391–646
Oligomeric state (in words) [3]: dimeric

wtHsc70: Human full-length Hsc70 (HspA8; 1–646)
Oligomeric state (in words) [3]: monomeric at 100 µM
Hsc70-CHIP binding stoichiometry (CHIP [2]; Hsc70 per CHIP): two molecules of Hsc70
Kd (CHIP [2]; abstract, binding of Hsc70 to CHIP): ~60 nM
Slower dissociation than C-terminal peptide (CHIP [2]; koff, wtHsc70 vs C-terminal peptide): ~ 5 fold
Apparent molecular weight of the Hsc70-CHIP complex (CHIP [2]; two molecules of Hsc70 and CHIP homodimer): 210 kDa
Increase in binding free energy relative to isolated C-terminal peptide (CHIP [2]; wtHsc70 vs C-terminal peptide): 1.08 kcal/M
Extra binding free energy beyond EEVD (CHIP [2]; wtHsc70 vs isolated peptide): 1.08 kcal/mol
Rotational correlation time of structured area with vs without CHIP (in words) (CHIP [4]): not increased upon binding to CHIP
Change of TROSY spectrum on addition of UbcH5c or excess CHIP (in words) (CHIP [5]; 1:1:1 15N Hsc70, CHIP and UbcH5c, 60 µM, or excess CHIP (data not shown)): does not further change the spectrum
Change of TROSY spectrum on CHIP binding (in words) (CHIP [5]; 800 MHz, ADP and NRLLLTG bound state, pH 7.2, 25°C, 1:1 wtHsc70:CHIP): barely distinguishable from that of wtHsc70 alone
Change of resonances of residues 616–636 on CHIP binding (in words) (CHIP [5]; assigned upstream residues 616–636 of unstructured tail): remained visible and relatively unaffected by the presence of CHIP
Change of C-terminal resonances on CHIP binding (in words) (CHIP [5]): progressively disappear upon complex formation; also recorded: disappear from the wtHsc70 NMR spectrum
Change of C-terminal resonances on CHIP binding (in words) (CHIP [5]; listed as Hsc70): disappear from the NMR spectrum

{5FAM′}-DDTSRMEEVD [5FAM-DDTSRMEEVD (Hsp90α-derived C-terminus, residues 723-732)]
binding result [6]: binds

{5FAM′}-MEEVD [5FAM-MEEVD]
Kd [6]: 1500 ± 76 nM
